Measured values published in PMC4893941 (Journal of medicinal chemistry, 2016).

Legend:
[1] = Octanol–water partition coefficients; assay type: physicochemical; conditions: 1-octanol/water partition, UV–vis absorbance
Summary of the method: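 Octanol and water were mutually presaturated. A 64 μM stock of test compound in water-saturated octanol was vortexed 10 min with water. After phase separation, the octanol layer was diluted and its UV–vis absorbance read. log P was calculated from octanol absorbance before versus after partitioning and the water/octanol phase volumes.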

human glioma T98G cells = assay: Time-dependent cellular uptake; assay type: cell-based; conditions: 10 μM; for cellular uptake after 24 h, fold higher than 7: relative to BODIPY 7
Summary of the method: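 T98G glioma cells were seeded at 15 000/well in EMEM with 10% FBS and grown 24 h. They were then exposed to 10 μM test compound for 0, 1, 2, 4, 8 or 24 h, PBS-washed and lysed in 0.25% Triton X-100/PBS. Fluorescence at 485/590 nm was read against compound standard curves (0.3125–10 μM). Cell number came from a CyQuant cell standard curve, and uptake was expressed as nM per cell.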

[2] = system: human hCMEC/D3 brain endothelial cell monolayers; assay: BBB permeability across hCMEC/D3 cell monolayers; assay type: in vitro ADME; conditions: hCMEC/D3 monolayer; for Pe (permeability coefficient): 50 μM in transport buffer, 0–45 min
Summary of the method: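 hCMEC/D3 cells were grown 48 h on 0.4 μm PET Transwell inserts in EBM-2 with 5% FBS, hydrocortisone, ascorbate, lipid concentrate, HEPES and bFGF. Monolayers were checked by microscopy. Test compound or lucifer yellow (50 μM) in HBSS/HEPES/pyruvate transport buffer was added to the upper chamber at 37 °C. Inserts were moved to fresh buffer at 10 and 25 min, and the lower chamber was sampled at 10, 25 and 45 min. Fluorescence was read at 485/590 nm (compound) or 425/538 nm (LY) against standard curves. Pe came from clearance-slope fits, cell inserts minus cell-free inserts, in triplicate.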

| Substance | log P [1] | cellular uptake at 24 h (human glioma T98G cells) [nM/cell] | cellular uptake after 24 h, fold higher than 7 (human glioma T98G cells) | Pe (permeability coefficient) [2] | Pe relative to LY ([2]; relative to lucifer yellow) [fold] |
| --- | --- | --- | --- | --- | --- |
| 8-(1,2-Carboranyl-1-thio)-1,3-dimethyl-BODIPY [2b] | 1.69 | 0.36 ± 0.03 | 106 fold | 6.0 ± 1.0 × 10^−5 cm/s |  |
| lucifer yellow [LY, reference compound] |  |  |  | 2.2 ± 0.8 × 10^−5 cm/s |  |
| 8-[4-(2-Methyl-1,2-carboranyl)methylphenyl]-BODIPY [compound 4] | 2.11 | 0.41 ± 0.03 | 118 fold |  |  |
| 8-(1,2-Carboranyl-1-thio)-2-ethyl-1,3,6,7-tetramethyl-BODIPY [5b] | 1.95 | 1.5 ± 0.05 | about 436 fold | 2.6 ± 0.9 × 10^−5 cm/s |  |
| 8-(1,2-Carboranyl-1-thio)-3-chloro-2-ethyl-1,3,6,7-tetramethyl-BODIPY [6b] | 1.93 | 0.46 ± 0.06 | 135 fold | 5.4 ± 0.6 × 10^−5 cm/s |  |
| 8-(1,2-Carboranyl-1-thio)-BODIPY [1b] | 1.50 | 0.23 ± 0.05 | 67 fold | 16.4 ± 3.3 × 10^−5 cm/s | 7 |
